Converted amounts (≈) assume the structure as drawn.
Test system: not listed separately
Experiment: Aqueous solubility in pH 7.4 phosphate buffer at 120 uM after 24 hrs by HPLC method
Type: physicochemical
Conditions: not given
In the case of `COC(=O)CC[C@H](NC(=O)c1c(C)[nH]c(/C=C2\C(=O)Nc3ccc(C(=O)N[C@@H](Cc4ccccc4)C(=O)O)cc32)c1C)C(=O)OC`, the solubility at 24 h, 120 µM is reported as no less than 120 µM.
`COC(=O)[C@H](Cc1ccccc1)NC(=O)c1c(C)[nH]c(/C=C2\C(=O)Nc3ccc(C(=O)N[C@@H](Cc4ccccc4)C(=O)O)cc32)c1C` showed a solubility at 24 h, 120 µM of 50 µM (≈ 31.7 µg/mL).
Compound `CCOC(=O)c1c(C)[nH]c(/C=C2\C(=O)Nc3ccc(C(=O)N[C@@H](Cc4ccccc4)C(=O)OC)cc32)c1C` has a solubility at 24 h, 120 µM of less than 1 µM.
In the case of `Cc1[nH]c(/C=C2\C(=O)Nc3ccc(C(=O)O)cc32)c(C)c1C(=O)N[C@@H](Cc1ccccc1)C(=O)O`, the solubility at 24 h, 120 µM is reported as no less than 120 µM.
For `COC(=O)CC[C@H](NC(=O)c1ccc2c(c1)/C(=C/c1[nH]c(C)c(C(=O)O)c1C)C(=O)N2)C(=O)OC`, the solubility at 24 h, 120 µM was 100 µM (≈ 48.3 µg/mL).
Compound `COC(=O)CC[C@H](NC(=O)c1c(C)[nH]c(/C=C2\C(=O)Nc3ccc(C(=O)O)cc32)c1C)C(=O)OC` has a solubility at 24 h, 120 µM of no less than 120 µM.

Test system: not listed separately
Experiment: Aqueous solubility in pH 5.5 phosphate buffer at 120 uM after 24 hrs by HPLC method
Type: physicochemical
Conditions: phosphate buffer, pH 5.5
Compound `COC(=O)CC[C@H](NC(=O)c1c(C)[nH]c(/C=C2\C(=O)Nc3ccc(C(=O)N[C@@H](Cc4ccccc4)C(=O)O)cc32)c1C)C(=O)OC` has a solubility at 24 h, 120 µM of 60 µM (≈ 37.8 µg/mL).
`COC(=O)[C@H](Cc1ccccc1)NC(=O)c1c(C)[nH]c(/C=C2\C(=O)Nc3ccc(C(=O)N[C@@H](Cc4ccccc4)C(=O)O)cc32)c1C` gave a solubility at 24 h, 120 µM of 20 µM (≈ 12.7 µg/mL).
Work on `CCOC(=O)c1c(C)[nH]c(/C=C2\C(=O)Nc3ccc(C(=O)N[C@@H](Cc4ccccc4)C(=O)OC)cc32)c1C` yielded a solubility at 24 h, 120 µM of less than 1 µM.
Compound `Cc1[nH]c(/C=C2\C(=O)Nc3ccc(C(=O)O)cc32)c(C)c1C(=O)N[C@@H](Cc1ccccc1)C(=O)O` has a solubility at 24 h, 120 µM of 110 µM (≈ 52.1 µg/mL).
In the case of `COC(=O)CC[C@H](NC(=O)c1ccc2c(c1)/C(=C/c1[nH]c(C)c(C(=O)O)c1C)C(=O)N2)C(=O)OC`, the solubility at 24 h, 120 µM is reported as less than 5 µM.
With `COC(=O)CC[C@H](NC(=O)c1c(C)[nH]c(/C=C2\C(=O)Nc3ccc(C(=O)O)cc32)c1C)C(=O)OC` the solubility at 24 h, 120 µM was 30 µM (≈ 14.5 µg/mL).

Test system: Receptor-type tyrosine-protein kinase FLT3 (Homo sapiens), P36888 [UNDEFINED MUTATION]
Sequence (P36888 whole entry, looked up, change not shown): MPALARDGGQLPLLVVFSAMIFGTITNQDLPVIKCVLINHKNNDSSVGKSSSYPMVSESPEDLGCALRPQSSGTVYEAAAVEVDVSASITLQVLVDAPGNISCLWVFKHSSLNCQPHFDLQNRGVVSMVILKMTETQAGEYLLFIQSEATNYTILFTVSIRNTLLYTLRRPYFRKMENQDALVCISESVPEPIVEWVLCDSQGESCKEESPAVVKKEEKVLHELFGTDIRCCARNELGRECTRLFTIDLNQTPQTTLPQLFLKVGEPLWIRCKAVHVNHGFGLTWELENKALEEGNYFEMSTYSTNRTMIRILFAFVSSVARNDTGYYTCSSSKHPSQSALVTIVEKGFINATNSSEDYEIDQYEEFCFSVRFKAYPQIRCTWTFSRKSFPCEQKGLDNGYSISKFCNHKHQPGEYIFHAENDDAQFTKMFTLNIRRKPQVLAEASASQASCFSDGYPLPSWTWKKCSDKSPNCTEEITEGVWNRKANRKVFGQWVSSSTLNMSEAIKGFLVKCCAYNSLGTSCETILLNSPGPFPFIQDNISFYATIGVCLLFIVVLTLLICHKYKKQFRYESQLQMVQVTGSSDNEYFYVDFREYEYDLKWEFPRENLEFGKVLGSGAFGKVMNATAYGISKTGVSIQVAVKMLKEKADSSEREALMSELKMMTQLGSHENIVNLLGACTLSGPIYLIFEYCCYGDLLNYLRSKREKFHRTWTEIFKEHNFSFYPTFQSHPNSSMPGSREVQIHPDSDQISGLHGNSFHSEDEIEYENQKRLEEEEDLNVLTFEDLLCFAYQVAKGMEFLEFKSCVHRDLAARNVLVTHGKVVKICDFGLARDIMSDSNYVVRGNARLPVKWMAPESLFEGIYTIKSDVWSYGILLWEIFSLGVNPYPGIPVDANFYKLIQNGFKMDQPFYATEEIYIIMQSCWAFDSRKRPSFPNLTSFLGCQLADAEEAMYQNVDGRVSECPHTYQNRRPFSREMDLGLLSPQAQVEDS
Experiment: Inhibition of FLT3 ITD mutant (unknown origin) using TAMRA-Src- tide as substrate at 12.5 uM after 1 hr by fluorescence polarization assay relative to control
Conditions: not given
Method in brief: (§1)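 FLT3-ITD kinase inhibition by fluorescence polarization IMAP assay; each compound tested at 12.5 and 1.25 μM; percent inhibition, average of two parallel measurements.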
Compound `COC(=O)CC[C@H](NC(=O)c1c(C)[nH]c(/C=C2\C(=O)Nc3ccc(C(=O)N[C@@H](Cc4ccccc4)C(=O)O)cc32)c1C)C(=O)OC` has an inhibition greater than 100%.
`COC(=O)[C@H](Cc1ccccc1)NC(=O)c1c(C)[nH]c(/C=C2\C(=O)Nc3ccc(C(=O)N[C@@H](Cc4ccccc4)C(=O)O)cc32)c1C` gave an inhibition greater than 100%.
Work on `CCOC(=O)c1c(C)[nH]c(/C=C2\C(=O)Nc3ccc(C(=O)N[C@@H](Cc4ccccc4)C(=O)OC)cc32)c1C` yielded an inhibition of 74.2%.
Compound `Cc1[nH]c(/C=C2\C(=O)Nc3ccc(C(=O)O)cc32)c(C)c1C(=O)N[C@@H](Cc1ccccc1)C(=O)O` has an inhibition greater than 100%.
For `COC(=O)CC[C@H](NC(=O)c1ccc2c(c1)/C(=C/c1[nH]c(C)c(C(=O)O)c1C)C(=O)N2)C(=O)OC`, the inhibition was 28.8%.
Work on `COC(=O)CC[C@H](NC(=O)c1c(C)[nH]c(/C=C2\C(=O)Nc3ccc(C(=O)O)cc32)c1C)C(=O)OC` yielded an inhibition greater than 100%.

Test system: Receptor-type tyrosine-protein kinase FLT3 (Homo sapiens), P36888 [UNDEFINED MUTATION]
Experiment: Inhibition of FLT3 ITD mutant (unknown origin) using TAMRA-Src- tide as substrate at 1.25 uM after 1 hr by fluorescence polarization assay relative to control
Conditions: not given
Method in brief: as §1
`COC(=O)CC[C@H](NC(=O)c1c(C)[nH]c(/C=C2\C(=O)Nc3ccc(C(=O)N[C@@H](Cc4ccccc4)C(=O)O)cc32)c1C)C(=O)OC` showed an inhibition of 98.7%.
Work on `COC(=O)[C@H](Cc1ccccc1)NC(=O)c1c(C)[nH]c(/C=C2\C(=O)Nc3ccc(C(=O)N[C@@H](Cc4ccccc4)C(=O)O)cc32)c1C` yielded an inhibition of 94.8%.
`CCOC(=O)c1c(C)[nH]c(/C=C2\C(=O)Nc3ccc(C(=O)N[C@@H](Cc4ccccc4)C(=O)OC)cc32)c1C` showed an inhibition of 25%.
In the case of `Cc1[nH]c(/C=C2\C(=O)Nc3ccc(C(=O)O)cc32)c(C)c1C(=O)N[C@@H](Cc1ccccc1)C(=O)O`, the inhibition is reported as 100%.
`COC(=O)CC[C@H](NC(=O)c1ccc2c(c1)/C(=C/c1[nH]c(C)c(C(=O)O)c1C)C(=O)N2)C(=O)OC` gave an inhibition of 58.7%.
`COC(=O)CC[C@H](NC(=O)c1c(C)[nH]c(/C=C2\C(=O)Nc3ccc(C(=O)O)cc32)c1C)C(=O)OC` gave an inhibition of 97.4%.

Test system: MV4-11
Experiment: Antiproliferative activity against human MV4-11 cells after 72 hrs by Celltiter-Glo luminescent cell viability assay
Type: functional, cell-based
Conditions: MV4-11, 72 h
Method in brief: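 MV4-11 leukaemia cells, 72 h proliferation assay, luminescence read-out; IC50 determined from concentration–response.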
`CCOC(=O)c1c(C)[nH]c(/C=C2\C(=O)Nc3ccc(C(=O)N[C@@H](Cc4ccccc4)C(=O)OC)cc32)c1C` gave an IC50 of 10.6 µM.

Test system: not listed separately
Experiment: Lipophilicity, chromatographic hydrophobicity index of the compound at pH 7.4 by HPLC method
Type: physicochemical
Conditions: buffer
Method in brief: (§2)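 RP-HPLC with buffer/acetonitrile gradient elution; CHI profile at starting pH 10.5, 7.4, 5.5 and 1.2; values given as average of the compound group.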
With `COC(=O)CC[C@H](NC(=O)c1c(C)[nH]c(/C=C2\C(=O)Nc3ccc(C(=O)N[C@@H](Cc4ccccc4)C(=O)O)cc32)c1C)C(=O)OC` the CHI was 50.
`COC(=O)[C@H](Cc1ccccc1)NC(=O)c1c(C)[nH]c(/C=C2\C(=O)Nc3ccc(C(=O)N[C@@H](Cc4ccccc4)C(=O)O)cc32)c1C` gave a CHI of 60.
Work on `CCOC(=O)c1c(C)[nH]c(/C=C2\C(=O)Nc3ccc(C(=O)N[C@@H](Cc4ccccc4)C(=O)OC)cc32)c1C` yielded a CHI of 98.
`Cc1[nH]c(/C=C2\C(=O)Nc3ccc(C(=O)O)cc32)c(C)c1C(=O)N[C@@H](Cc1ccccc1)C(=O)O` showed a CHI of 29.
Work on `COC(=O)CC[C@H](NC(=O)c1ccc2c(c1)/C(=C/c1[nH]c(C)c(C(=O)O)c1C)C(=O)N2)C(=O)OC` yielded a CHI of 42.
`COC(=O)CC[C@H](NC(=O)c1c(C)[nH]c(/C=C2\C(=O)Nc3ccc(C(=O)O)cc32)c1C)C(=O)OC` gave a CHI of 38.

Test system: not listed separately
Experiment: Lipophilicity, chromatographic hydrophobicity index of the compound at pH 5.5 by HPLC method
Type: physicochemical
Conditions: buffer
Method in brief: as §2
In the case of `COC(=O)CC[C@H](NC(=O)c1c(C)[nH]c(/C=C2\C(=O)Nc3ccc(C(=O)N[C@@H](Cc4ccccc4)C(=O)O)cc32)c1C)C(=O)OC`, the CHI is reported as 50.
`COC(=O)[C@H](Cc1ccccc1)NC(=O)c1c(C)[nH]c(/C=C2\C(=O)Nc3ccc(C(=O)N[C@@H](Cc4ccccc4)C(=O)O)cc32)c1C` gave a CHI of 60.
`CCOC(=O)c1c(C)[nH]c(/C=C2\C(=O)Nc3ccc(C(=O)N[C@@H](Cc4ccccc4)C(=O)OC)cc32)c1C` gave a CHI of 98.
In the case of `Cc1[nH]c(/C=C2\C(=O)Nc3ccc(C(=O)O)cc32)c(C)c1C(=O)N[C@@H](Cc1ccccc1)C(=O)O`, the CHI is reported as 35.
Work on `COC(=O)CC[C@H](NC(=O)c1ccc2c(c1)/C(=C/c1[nH]c(C)c(C(=O)O)c1C)C(=O)N2)C(=O)OC` yielded a CHI of 54.
In the case of `COC(=O)CC[C@H](NC(=O)c1c(C)[nH]c(/C=C2\C(=O)Nc3ccc(C(=O)O)cc32)c1C)C(=O)OC`, the CHI is reported as 45.

Test system: not listed separately
Experiment: Lipophilicity, chromatographic hydrophobicity index of the compound at pH 1.2 by HPLC method
Type: physicochemical
Conditions: buffer
Method in brief: as §2
`COC(=O)CC[C@H](NC(=O)c1c(C)[nH]c(/C=C2\C(=O)Nc3ccc(C(=O)N[C@@H](Cc4ccccc4)C(=O)O)cc32)c1C)C(=O)OC` showed a CHI of 68.
With `COC(=O)[C@H](Cc1ccccc1)NC(=O)c1c(C)[nH]c(/C=C2\C(=O)Nc3ccc(C(=O)N[C@@H](Cc4ccccc4)C(=O)O)cc32)c1C` the CHI was 81.
With `CCOC(=O)c1c(C)[nH]c(/C=C2\C(=O)Nc3ccc(C(=O)N[C@@H](Cc4ccccc4)C(=O)OC)cc32)c1C` the CHI was 99.
`Cc1[nH]c(/C=C2\C(=O)Nc3ccc(C(=O)O)cc32)c(C)c1C(=O)N[C@@H](Cc1ccccc1)C(=O)O` gave a CHI of 61.
`COC(=O)CC[C@H](NC(=O)c1ccc2c(c1)/C(=C/c1[nH]c(C)c(C(=O)O)c1C)C(=O)N2)C(=O)OC` showed a CHI of 59.
In the case of `COC(=O)CC[C@H](NC(=O)c1c(C)[nH]c(/C=C2\C(=O)Nc3ccc(C(=O)O)cc32)c1C)C(=O)OC`, the CHI is reported as 58.

Test system: not given
Conditions: buffer, pH 10.5
For `COC(=O)CC[C@H](NC(=O)c1c(C)[nH]c(/C=C2\C(=O)Nc3ccc(C(=O)N[C@@H](Cc4ccccc4)C(=O)O)cc32)c1C)C(=O)OC`, the CHI was 47.
`COC(=O)[C@H](Cc1ccccc1)NC(=O)c1c(C)[nH]c(/C=C2\C(=O)Nc3ccc(C(=O)N[C@@H](Cc4ccccc4)C(=O)O)cc32)c1C` showed a CHI of 58.
In the case of `CCOC(=O)c1c(C)[nH]c(/C=C2\C(=O)Nc3ccc(C(=O)N[C@@H](Cc4ccccc4)C(=O)OC)cc32)c1C`, the CHI is reported as 100.
For `Cc1[nH]c(/C=C2\C(=O)Nc3ccc(C(=O)O)cc32)c(C)c1C(=O)N[C@@H](Cc1ccccc1)C(=O)O`, the CHI was 24.
With `COC(=O)CC[C@H](NC(=O)c1ccc2c(c1)/C(=C/c1[nH]c(C)c(C(=O)O)c1C)C(=O)N2)C(=O)OC` the CHI was 34.
`COC(=O)CC[C@H](NC(=O)c1c(C)[nH]c(/C=C2\C(=O)Nc3ccc(C(=O)O)cc32)c1C)C(=O)OC` showed a CHI of 35.

From ChEMBL document CHEMBL4190404, “Synthesis and characterization of amino acid substituted sunitinib analogues for the treatment of AML” (Bioorg Med Chem Lett, 2018)
